Screens deposited in PubChem by several laboratories.
Sampled rows, rich in hits. Any-hit rate of the full collection: about 2.7%.
Phagocyt inh = blocks phagocytosis by macrophages; J774A.1 macrophage IgG-bead phagocytosis, imaging; inhibition, % at 5 µM; hit rate 0.07% among 110,000; AID 1029;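 active means inhibition above the mean of the plate negative controls plus 5 SD, cut at about 13% in these data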;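 further: phagocytic index as fraction of beads internalized from green versus red external bead signal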
RAM network inh = yeast RAM network inhibition; inhibition, % at 50 µM; AID 868; S. cerevisiae dse1pr::URA3 reporter, 5-FOA growth OD615, 2 d; analog-sensitive cbk1-as2 kinase mutant strain; hit rate 1.8% among 190,000;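 active means inhibition above a set limit, 3 SD over mean compound inhibition, cut at about 8.4% in these data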;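 further: inhibition rescues growth on 5-FOA so higher OD means more RAM inhibition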
BB579 growth dn = yeast BB579 growth reduction in restrictive medium | hit rate 0.51% among 140,000 | S. cerevisiae BB579 growth, OD615, 48 h | inhibition, % at 10 µM;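 active means inhibition above a set limit, 3 SD over the mean compound inhibition, cut at about 44% in these data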
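System: DeaD yeast strain BB579; buffer or medium: CSMM-D dextrose restrictive medium; technique: OD at 615 nm; schedule: 4 h cell preincubation, 48 h compound exposure, 30 °C humidified; doses: single 10 µM dose; controls: amphotericin B 10 µg/mL, positive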
Yeast life ext = yeast lifespan extension | S. cerevisiae growth with nicotinamide, OD615; deaD strain in restrictive glucose medium | inhibition of the nicotinamide effect, % at 10 µM | hit rate 0.68% among 130,000 | AID 775;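 active means inhibition above a set limit, placed 3 SD over the median of all compounds, cut at about 26% in these data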
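System: Modified budding yeast, DeaD strain | Buffer or medium: Restrictive glucose medium | Also added: 1.5 mM nicotinamide | Doses: 10 µM single point, 0.25% DMSO | Schedule: 48 h compound exposure at 30 °C, humidified | Detection: Absorbance at 615 nm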
RAM efflux-def = restores 5-FOA growth of efflux-deficient yeast; S. cerevisiae efflux-deficient reporter strain, 5-FOA growth OD615, 2 days; max inhibition, %; 1,200 tested, under 10 active; shares compounds with RAM network inh; AID 1305; call rule not given here
Hits are given with their value.

Screening c1ccc(SCCOCCn2cncn2)cc1 returned Phagocyt inh inactive, RAM network inh inactive, BB579 growth dn inactive and Yeast life ext inactive.
For Clc1ccc(-c2csc(N3CCSCC3)n2)cc1 the results were Phagocyt inh inactive, RAM network inh inactive, BB579 growth dn inactive and Yeast life ext inactive.
Screening CCN(CC)S(=O)(=O)c1cc(NS(=O)(=O)c2c(Cl)cccc2Cl)ccc1C returned Phagocyt inh inactive, RAM network inh 14, BB579 growth dn inactive, Yeast life ext 28 and RAM efflux-def inactive.
For Cc1ccc(Cl)c(OC(=O)Cn2cnc3c2c(=O)n(C)c(=O)n3C)c1 the results were RAM network inh inactive.
Screening CCCc1cc(=O)[nH]c(SCC(=O)NC)n1 returned RAM network inh inactive, BB579 growth dn inactive and Yeast life ext inactive.
Screening Cc1cccc(/C=C2\Oc3cc(OS(C)(=O)=O)ccc3C2=O)c1 returned Phagocyt inh inactive, RAM network inh 12, BB579 growth dn inactive, Yeast life ext inactive and RAM efflux-def inactive.
For COc1ccc(Cc2nc(C(=O)Nc3ccc(F)cc3)cs2)cc1 the results were Phagocyt inh inactive, RAM network inh 15.9, BB579 growth dn inactive, Yeast life ext inactive and RAM efflux-def inactive.
COC(=O)c1sc(NC(=O)CCCn2nc([N+](=O)[O-])cc2C)c(C(=O)OC)c1C was read as Phagocyt inh inactive, RAM network inh inactive, BB579 growth dn inactive and Yeast life ext inactive.
Screening COc1ccccc1OCCNC(=O)Cc1ccc(Cl)c(Cl)c1 returned RAM network inh inactive.
COC(=O)c1sccc1N/N=C/c1cccc(OC)c1O was read as Phagocyt inh inactive, RAM network inh inactive, BB579 growth dn inactive and Yeast life ext inactive.
`CCCCn1c(=O)c(CCC(=O)OC(C)C(=O)Nc2cccc(Cl)c2Cl)nc2ccccc21` (configuration not stated) gave Phagocyt inh inactive, RAM network inh 16, BB579 growth dn inactive, Yeast life ext inactive and RAM efflux-def inactive.
Screening CC(Sc1nnc2ccccn12)C(N)=O (configuration not stated) returned RAM network inh inactive.
Screening CCOC(=O)C1CCN(C(=O)c2cccnc2Cl)CC1 returned Phagocyt inh inactive, RAM network inh inactive, BB579 growth dn inactive and Yeast life ext inactive.
Cc1ccc(C)c(C(=O)COC(=O)CCCC(=O)Nc2cc(C(F)(F)F)ccc2Cl)c1 was read as Phagocyt inh inactive, RAM network inh 18, BB579 growth dn inactive, Yeast life ext inactive and RAM efflux-def inactive.
For Cc1ccc(S(=O)(=O)N(CCCO)CC(O)CON=C2c3ccccc3-c3ccccc32)cc1 (configuration not stated) the results were Phagocyt inh inactive, RAM network inh 13, BB579 growth dn inactive, Yeast life ext inactive and RAM efflux-def inactive.
For O=C(O)c1cc(-c2ccc(/C=N/Nc3ccc(Cl)cc3)o2)ccc1Cl the results were Phagocyt inh inactive, RAM network inh inactive, BB579 growth dn 94.9 and Yeast life ext inactive.
For CSc1ccccc1-c1nnc(-c2ccc(C)cc2)o1 the results were RAM network inh 14, BB579 growth dn inactive, Yeast life ext inactive and RAM efflux-def inactive.
Screening Cc1ccccc1Cn1c(=N)n(CC(=O)c2ccco2)c2ccccc21 returned RAM network inh inactive, BB579 growth dn inactive and Yeast life ext inactive.
`CCCNC(=O)NC(=O)CSc1ccc2c(c1)OCCO2` gave Phagocyt inh inactive, RAM network inh inactive, BB579 growth dn inactive and Yeast life ext inactive.
`O=[N+]([O-])c1ccc(N=NN(CCO)CCO)cc1` gave Phagocyt inh inactive, RAM network inh inactive, BB579 growth dn inactive and Yeast life ext inactive.
O=C(CSc1cccc(C(F)(F)F)c1)Nc1cc(S(=O)(=O)N2CCCC2)ccc1Cl was read as Phagocyt inh inactive, RAM network inh 16, BB579 growth dn inactive, Yeast life ext inactive and RAM efflux-def inactive.
For Cc1ccc(S(=O)(=O)N2CCC(C)CC2)cc1[N+](=O)[O-] the results were RAM network inh 22.5 and RAM efflux-def inactive.
